Reference: ChEMBL document CHEMBL3797104, “Triazole tethered C5-curcuminoid-coumarin based molecular hybrids as novel antitubulin agents: Design, synthesis, biological investigation and docking studies” (Eur J Med Chem, 2016)
Calls of active or inactive are those of the source. The rule behind the calls is not given here.

Legend:
[1] = Cytotoxicity against human THP1 cells assessed as growth inhibition at 50 uM after 48 hrs by SRB assay; assay type: functional; details: THP-1, 48 h, read-out: GI
Method in brief: (§1)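 Single-concentration screen at 50 µM. Cells grew 24 h at 37 °C, then had 48 h exposure in complete medium.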

[2] = Cytotoxicity against human COLO205 cells assessed as growth inhibition at 50 uM after 48 hrs by SRB assay; assay type: functional; details: COLO 205, 48 h, read-out: GI; method in brief: as §1
[3] = test system: PC-3; assay: (§2) Cytotoxicity against human PC3 cells assessed as growth inhibition at 50 uM after 48 hrs by SRB assay; assay type: functional; method in brief: as §1
[4] = Cytotoxicity against human HCT116 cells assessed as growth inhibition at 50 uM after 48 hrs by SRB assay; assay type: functional; details: HCT-116, 48 h, read-out: GI; method in brief: as §1
[5] = as §2; assay type: functional; details: PC-3, 48 h, read-out: GI; method in brief: as §1
[6] = Cytotoxicity against human THP1 cells after 48 hrs by SRB assay; assay type: functional, cell-based; details: THP-1, 48 h
Method in brief: (§3)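 SRB assay in 96-well plates. Cells were seeded and grown 24 h at 37 °C in a CO2 incubator, then given test material in complete medium for a further 48 h. Cells were fixed with cold 50% TCA for 1 h at 4 °C, stained 30 min with 0.4% SRB in 1% acetic acid, and washed with […]. IC50 was taken from multi-concentration testing, run only for hybrids giving >70% inhibition at 50 µM in at least one line.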

[7] = Cytotoxicity against human HCT116 cells after 48 hrs by SRB assay; assay type: functional, cell-based; details: HCT-116, 48 h; method in brief: as §3
[8] = Cytotoxicity against human COLO205 cells after 48 hrs by SRB assay; assay type: functional, cell-based; details: COLO 205, 48 h; method in brief: as §3

COc1ccc(/C=C/C(=O)/C=C/c2ccc(OCc3cn(CCCCCOc4cc(=O)oc5ccccc45)nn3)c(OC)c2)cc1OC
inhibition of growth at 50 µM [1]: 47%
inhibition of growth at 50 µM [2]: 43%
growth inhibition (GI) [3]: inactive
inhibition of growth at 50 µM [4]: 45%

COc1ccc(/C=C/C(=O)/C=C/c2ccc(OCc3cn(CCCCOc4cc(=O)oc5ccccc45)nn3)c(OC)c2)cc1
inhibition of growth at 50 µM [1]: 45%
inhibition of growth at 50 µM [2]: 49%
growth inhibition (GI) [3]: inactive
inhibition of growth at 50 µM [4]: 40%

COc1cc(/C=C/C(=O)/C=C/c2ccccc2)ccc1OCc1cn(CCOc2cc(=O)oc3ccccc23)nn1
inhibition of growth at 50 µM [1]: 61%
inhibition of growth at 50 µM [2]: 54%
inhibition of growth at 50 µM [5]: 10%
inhibition of growth at 50 µM [4]: 56%

COc1ccccc1/C=C/C(=O)/C=C/c1ccc(OCc2cn(CCCCCOc3cc(=O)oc4ccccc34)nn2)c(OC)c1
inhibition of growth at 50 µM [1]: 37%
inhibition of growth at 50 µM [2]: 30%
growth inhibition (GI) [3]: inactive
inhibition of growth at 50 µM [4]: 33%

COc1cc(/C=C/C(=O)/C=C/c2ccco2)ccc1OCc1cn(CCCCOc2cc(=O)oc3ccccc23)nn1
inhibition of growth at 50 µM [1]: 49%
inhibition of growth at 50 µM [2]: 43%
growth inhibition (GI) [3]: inactive
inhibition of growth at 50 µM [4]: 47%

COc1cccc(/C=C/C(=O)/C=C/c2ccc(OCc3cn(CCOc4cc(=O)oc5ccccc45)nn3)c(OC)c2)c1
inhibition of growth at 50 µM [1]: 77%
IC50 [6]: 7.13 µM
inhibition of growth at 50 µM [2]: 69%
inhibition of growth at 50 µM [5]: 13%
IC50 [7]: 9.76 µM
inhibition of growth at 50 µM [4]: 70%
IC50 [8]: 11.9 µM

COc1ccccc1/C=C/C(=O)/C=C/c1ccc(OCc2cn(CCCOc3cc(=O)oc4ccccc34)nn2)c(OC)c1
inhibition of growth at 50 µM [1]: 50%
inhibition of growth at 50 µM [2]: 57%
growth inhibition (GI) [3]: inactive
inhibition of growth at 50 µM [4]: 53%

COc1ccc(/C=C/C(=O)/C=C/c2ccc(OCc3cn(CCCCOc4cc(=O)oc5ccccc45)nn3)c(OC)c2)cc1OC
inhibition of growth at 50 µM [1]: 59%
inhibition of growth at 50 µM [2]: 53%
growth inhibition (GI) [3]: inactive
inhibition of growth at 50 µM [4]: 55%

COc1cc(/C=C/C(=O)/C=C/c2cc(OC)c(OC)c(OC)c2)ccc1OCc1cn(CCCOc2cc(=O)oc3ccccc23)nn1
inhibition of growth at 50 µM [1]: 79%
IC50 [6]: 5.43 µM
inhibition of growth at 50 µM [2]: 74%
inhibition of growth at 50 µM [5]: 12%
IC50 [7]: 8.65 µM
inhibition of growth at 50 µM [4]: 76%
IC50 [8]: 10.6 µM

COc1cc(/C=C/C(=O)/C=C/c2cccs2)ccc1OCc1cn(CCCCCOc2cc(=O)oc3ccccc23)nn1
inhibition of growth at 50 µM [1]: 34%
inhibition of growth at 50 µM [2]: 30%
growth inhibition (GI) [3]: inactive
inhibition of growth at 50 µM [4]: 31%

COc1ccc(/C=C/C(=O)/C=C/c2ccc(OCc3cn(CCOc4cc(=O)oc5ccccc45)nn3)c(OC)c2)cc1
inhibition of growth at 50 µM [1]: 78%
IC50 [6]: 7.41 µM
inhibition of growth at 50 µM [2]: 68%
inhibition of growth at 50 µM [5]: 15%
IC50 [7]: 9.29 µM
inhibition of growth at 50 µM [4]: 71%
IC50 [8]: 11.3 µM

COc1cc(/C=C/C(=O)/C=C/c2ccccc2)ccc1OCc1cn(CCCOc2cc(=O)oc3ccccc23)nn1
inhibition of growth at 50 µM [1]: 48%
inhibition of growth at 50 µM [2]: 43%
growth inhibition (GI) [3]: inactive
inhibition of growth at 50 µM [4]: 45%

COc1cccc(/C=C/C(=O)/C=C/c2ccc(OCc3cn(CCCCOc4cc(=O)oc5ccccc45)nn3)c(OC)c2)c1
inhibition of growth at 50 µM [1]: 47%
inhibition of growth at 50 µM [2]: 46%
growth inhibition (GI) [3]: inactive
inhibition of growth at 50 µM [4]: 44%

COc1cc(/C=C/C(=O)/C=C/c2cccc3ccccc23)ccc1OCc1cn(CCCCCOc2cc(=O)oc3ccccc23)nn1
inhibition of growth at 50 µM [1]: 44%
inhibition of growth at 50 µM [2]: 40%
growth inhibition (GI) [3]: inactive
inhibition of growth at 50 µM [4]: 42%

COc1cc(/C=C/C(=O)/C=C/c2cccc3ccccc23)ccc1OCc1cn(CCCCOc2cc(=O)oc3ccccc23)nn1
inhibition of growth at 50 µM [1]: 54%
inhibition of growth at 50 µM [2]: 50%
growth inhibition (GI) [3]: inactive
inhibition of growth at 50 µM [4]: 56%

COc1cc(/C=C/C(=O)/C=C/c2ccco2)ccc1OCc1cn(CCCCCOc2cc(=O)oc3ccccc23)nn1
inhibition of growth at 50 µM [1]: 39%
inhibition of growth at 50 µM [2]: 33%
growth inhibition (GI) [3]: inactive
inhibition of growth at 50 µM [4]: 37%

COc1cc(/C=C/C(=O)/C=C/c2cc(OC)c(OC)c(OC)c2)ccc1OCc1cn(CCCCOc2cc(=O)oc3ccccc23)nn1
inhibition of growth at 50 µM [1]: 65%
inhibition of growth at 50 µM [2]: 60%
inhibition of growth at 50 µM [5]: 5%
inhibition of growth at 50 µM [4]: 63%

COc1cc(/C=C/C(=O)/C=C/c2cccs2)ccc1OCc1cn(CCCCOc2cc(=O)oc3ccccc23)nn1
inhibition of growth at 50 µM [1]: 44%
inhibition of growth at 50 µM [2]: 40%
growth inhibition (GI) [3]: inactive
inhibition of growth at 50 µM [4]: 41%

COc1cc(/C=C/C(=O)/C=C/c2ccccc2)ccc1OCc1cn(CCCCCOc2cc(=O)oc3ccccc23)nn1
inhibition of growth at 50 µM [1]: 26%
inhibition of growth at 50 µM [2]: 22%
growth inhibition (GI) [3]: inactive
inhibition of growth at 50 µM [4]: 24%

COc1cc(/C=C/C(=O)/C=C/c2cccs2)ccc1OCc1cn(CCOc2cc(=O)oc3ccccc23)nn1
inhibition of growth at 50 µM [1]: 76%
IC50 [6]: 7.14 µM
inhibition of growth at 50 µM [2]: 66%
inhibition of growth at 50 µM [5]: 12%
IC50 [7]: 9.29 µM
inhibition of growth at 50 µM [4]: 71%
IC50 [8]: 11.4 µM

COc1cc(/C=C/C(=O)/C=C/c2ccccc2)ccc1OCc1cn(CCCCOc2cc(=O)oc3ccccc23)nn1
inhibition of growth at 50 µM [1]: 36%
inhibition of growth at 50 µM [2]: 31%
growth inhibition (GI) [3]: inactive
inhibition of growth at 50 µM [4]: 34%

COc1ccc(/C=C/C(=O)/C=C/c2ccc(OCc3cn(CCCOc4cc(=O)oc5ccccc45)nn3)c(OC)c2)cc1OC
inhibition of growth at 50 µM [1]: 73%
IC50 [6]: 8.51 µM
inhibition of growth at 50 µM [2]: 65%
inhibition of growth at 50 µM [5]: 9%
IC50 [7]: 11 µM
inhibition of growth at 50 µM [4]: 67%
IC50 [8]: 13 µM

COc1cc(/C=C/C(=O)/C=C/c2ccco2)ccc1OCc1cn(CCCOc2cc(=O)oc3ccccc23)nn1
inhibition of growth at 50 µM [1]: 57%
inhibition of growth at 50 µM [2]: 59%
growth inhibition (GI) [3]: inactive
inhibition of growth at 50 µM [4]: 51%

COc1cc(/C=C/C(=O)/C=C/c2cccs2)ccc1OCc1cn(CCCOc2cc(=O)oc3ccccc23)nn1
inhibition of growth at 50 µM [1]: 54%
inhibition of growth at 50 µM [2]: 55%
growth inhibition (GI) [3]: inactive
inhibition of growth at 50 µM [4]: 58%

COc1ccc(/C=C/C(=O)/C=C/c2ccc(OCc3cn(CCCCCOc4cc(=O)oc5ccccc45)nn3)c(OC)c2)cc1
inhibition of growth at 50 µM [1]: 39%
inhibition of growth at 50 µM [2]: 30%
growth inhibition (GI) [3]: inactive
inhibition of growth at 50 µM [4]: 35%

COc1cc(/C=C/C(=O)/C=C/c2cc(OC)c(OC)c(OC)c2)ccc1OCc1cn(CCCCCOc2cc(=O)oc3ccccc23)nn1
inhibition of growth at 50 µM [1]: 55%
inhibition of growth at 50 µM [2]: 51%
growth inhibition (GI) [3]: inactive
inhibition of growth at 50 µM [4]: 53%

COc1cc(/C=C/C(=O)/C=C/c2cccc3ccccc23)ccc1OCc1cn(CCCOc2cc(=O)oc3ccccc23)nn1
inhibition of growth at 50 µM [1]: 71%
IC50 [6]: 8.41 µM
inhibition of growth at 50 µM [2]: 64%
inhibition of growth at 50 µM [5]: 8%
IC50 [7]: 10.4 µM
inhibition of growth at 50 µM [4]: 66%
IC50 [8]: 12.7 µM

COc1cc(/C=C/C(=O)/C=C/c2ccco2)ccc1OCc1cn(CCOc2cc(=O)oc3ccccc23)nn1
inhibition of growth at 50 µM [1]: 78%
IC50 [6]: 7.87 µM
inhibition of growth at 50 µM [2]: 68%
inhibition of growth at 50 µM [5]: 14%
IC50 [7]: 9.18 µM
inhibition of growth at 50 µM [4]: 72%
IC50 [8]: 11.8 µM

COc1ccccc1/C=C/C(=O)/C=C/c1ccc(OCc2cn(CCOc3cc(=O)oc4ccccc34)nn2)c(OC)c1
inhibition of growth at 50 µM [1]: 75%
IC50 [6]: 7.33 µM
inhibition of growth at 50 µM [2]: 67%
inhibition of growth at 50 µM [5]: 11%
IC50 [7]: 9.49 µM
inhibition of growth at 50 µM [4]: 70%
IC50 [8]: 11.5 µM

COc1cccc(/C=C/C(=O)/C=C/c2ccc(OCc3cn(CCCOc4cc(=O)oc5ccccc45)nn3)c(OC)c2)c1
inhibition of growth at 50 µM [1]: 58%
inhibition of growth at 50 µM [2]: 52%
growth inhibition (GI) [3]: inactive
inhibition of growth at 50 µM [4]: 55%

COc1ccc(/C=C/C(=O)/C=C/c2ccc(OCc3cn(CCCOc4cc(=O)oc5ccccc45)nn3)c(OC)c2)cc1
inhibition of growth at 50 µM [1]: 56%
inhibition of growth at 50 µM [2]: 53%
growth inhibition (GI) [3]: inactive
inhibition of growth at 50 µM [4]: 54%

COc1cccc(/C=C/C(=O)/C=C/c2ccc(OCc3cn(CCCCCOc4cc(=O)oc5ccccc45)nn3)c(OC)c2)c1
inhibition of growth at 50 µM [1]: 37%
inhibition of growth at 50 µM [2]: 34%
growth inhibition (GI) [3]: inactive
inhibition of growth at 50 µM [4]: 36%

COc1ccccc1/C=C/C(=O)/C=C/c1ccc(OCc2cn(CCCCOc3cc(=O)oc4ccccc34)nn2)c(OC)c1
inhibition of growth at 50 µM [1]: 40%
inhibition of growth at 50 µM [2]: 47%
growth inhibition (GI) [3]: inactive
inhibition of growth at 50 µM [4]: 43%
